# Screens: PubChem BioAssay, several laboratories
# 14-3-3 Bad inh = inhibitors of 14-3-3 zeta/Bad binding, primary screen, biochemical, TR-FRET, bovine 14-3-3 zeta; 220,000 tested, 0.71% active; 14-3-3 protein zeta/delta (Bos taurus), P63103; inhibition, % at 21.7 µM; TR-FRET 14-3-3zeta/Dy647-pBad peptide displacement, 1 h; AID 781, 2007;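 active = inhibition above about 70%, limit read from the data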;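 note: 0% = full 14-3-3 plus peptide FRET controls and 100% = background without 14-3-3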
# MDM2 E3 inh = MDM2-luciferase reporter signal enhancers, primary screen, MDM2 E3 ligase inhibitor project, cell-based, luminescence, 1536-well. E3 ubiquitin-protein ligase Mdm2 (Homo sapiens), Q00987. cell-based MDM2 ubiquitination luciferase reporter, 2 h; 0 = plate control, 100 = twice control, blank-subtracted. signal enhancement, % at 5 µM. 210,000 tested, 0.11% active;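 active = signal enhancement of 30% or more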;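 note: luminescence tracks abundance of the self-degrading MDM2-luciferase fusion protein; higher signal means inhibition of MDM2 E3 ligase activity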
#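 System: stable MDM2–luciferase fusion reporter cells / Input: 2000 cells seeded into each well / Schedule: 4 h settle plus 2 h compound, 37 °C / Compound: single-point 5 µM / Buffer or medium: cells held in DMEM / Benchmarks: control and blank well means / Evaluation: percent signal gain over controls, blank-subtracted / Measured by: luciferase luminescence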
# Hck Nef HTS = inhibitors of Nef-activated human Hck kinase, primary screen, biochemical, Z-Lyte FRET, 384-well, Hck-YEEI. Tyrosine-protein kinase HCK (Homo sapiens), P08631. Recombinant Hck-YEEI plus Nef, Z-Lyte FRET kinase assay. inhibition, % at 20 µM. 220,000 tested, 0.68% active. AID 463187, 2010;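 active = Hck-Nef kinase inhibition above about 50%, limit read from the data; inactive = inhibition below that limit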;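 note: 0% = DMSO with Hck plus Nef and 100% = Hck alone without Nef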
# Target sequence (P08631 whole entry, looked up): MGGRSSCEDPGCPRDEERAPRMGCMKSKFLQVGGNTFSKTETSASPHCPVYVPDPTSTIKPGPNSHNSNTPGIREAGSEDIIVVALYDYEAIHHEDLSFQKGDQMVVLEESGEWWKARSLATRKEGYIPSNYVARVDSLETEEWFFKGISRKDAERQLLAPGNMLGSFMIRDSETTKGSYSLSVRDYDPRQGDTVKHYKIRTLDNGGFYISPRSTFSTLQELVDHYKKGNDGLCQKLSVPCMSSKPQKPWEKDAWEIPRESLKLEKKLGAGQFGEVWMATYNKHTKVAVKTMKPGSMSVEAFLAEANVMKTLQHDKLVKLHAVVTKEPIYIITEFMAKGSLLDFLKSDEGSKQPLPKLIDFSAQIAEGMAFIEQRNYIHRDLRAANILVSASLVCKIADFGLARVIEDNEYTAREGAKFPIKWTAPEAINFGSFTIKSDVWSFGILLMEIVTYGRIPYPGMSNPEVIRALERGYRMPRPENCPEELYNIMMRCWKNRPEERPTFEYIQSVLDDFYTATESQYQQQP
# Wee1 degr inh = Wee1 degradation inhibitors, primary screen, cell-based, HeLa, Wee1K328M-luciferase, luminescence. Wee1-like protein kinase (Homo sapiens), P30291. AID 1321, 2008. HeLa Luc-Wee1K328M stability; 100% = proteasome inhibitor MG132 effect. reporter increase, % at 5 µM. 220,000 tested, 1.2% active;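 active = activation above the mean of all tested compounds plus 3 SD, set per screening run, cut at about 8.8% in these data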;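 note: cells exposed to compound for 20 h before luminescence read; 0% = DMSO alone and 100% = MG132 at 30 µM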
# Tb hexokinase = Trypanosoma brucei hexokinase 1 inhibitors, primary screen, biochemical, G6PDH-coupled NADH absorbance, MLSCN library; 220,000 tested, 0.11% active; recombinant TbHK1, G6PDH-coupled NADH A340; inhibition, % at 10 µM; hexokinase 1 [Trypanosoma brucei];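 active = inhibition of 50% or more in the single-dose primary screen; inactive = inhibition below 50%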
# * marks the source's active call; other numbers are inactive results; . = no result given; [ ] = another dose, or the depositor's remark. Shown are actives, neighbours in structure and some others; about 2.7% of the full set was active somewhere.
SMILES,14-3-3 Bad inh,MDM2 E3 inh,Hck Nef HTS,Wee1 degr inh,Tb hexokinase
CCOc1cccc(/C=C/c2cc(C(=O)O)c3ccccc3n2)c1OC,2,-48,18,-1,-54
COC(=O)Cn1c(=O)sc2ccccc21,-8,-9,2,10*,-1
CC1=C(C)C(=O)NC(Nc2nc(C)c3cc(C)cc(C)c3n2)N1 (stereo not given),.,.,1,-2,-16
O=C(NCc1cccnc1)C1CCCN(Cc2cnn(-c3ccccc3)c2-n2cccc2)C1 (stereo not given),1,-12,-17,1,-6
Cc1ncsc1C(=O)Nc1nc2c(s1)CC(C)CC2 (stereo not given),-14,-8,5,9.6*,-20
O=c1cc(NCCc2ccccc2)c2ccccc2o1,-5,-4,34,9.0*,-1
O=C(CCCn1cnc([N+](=O)[O-])n1)Nc1ccc(F)c(Cl)c1,3,-7,9,9.9*,0
COc1ccc(NC(C)=O)cc1CNC(=O)COc1c(C)c(C)cc(C)c1C,3,4,2,0,-8
O=C1CN(c2cc(Cl)cc(Cl)c2)C(=O)CN1/N=C/c1cccnc1,0,77*,-7,3,1
COc1ccc(CCn2c(=O)[nH]c3cc(C(=O)N4CCN(c5ccccn5)CC4)ccc3c2=O)cc1OC,-7,-10,2,1,-6
CCC(C)(C(=O)Nc1ccccc1C)N(C(=O)CNC(C)=O)c1ccccc1C (stereo not given),-9,7,0,-2,-2
COc1cc(/C=C2\COC/C(=C\c3cc(OC)c(OC)c(OC)c3)C2=O)cc(OC)c1OC,-1,69*,-4,127*,-17
CC(=O)Nc1ccc(S(=O)(=O)N2CCN=C2SCc2cccnc2)cc1,-3,32*,19,1,-3
CC(=O)/C(C#N)=C1\NC(=O)C(Cc2ccccc2Cl)S1 (stereo not given),74*,-14,3,-3,-47
O=C(Nc1ccc2oc(=O)ccc2c1)c1ccc(-c2ccc(Cl)cc2)o1,46,-11,29,0,13
OC1(c2ccc(Cl)c(Cl)c2)C[n+]2ccccc2N1Cc1ccccc1 (stereo not given),0,3,11,-1,-5
C=C(C)COc1ccc(-c2[nH]ncc2Oc2ccccc2OC)c(O)c1,10,10,2,-1,-3
CC1CCN(CCCCOc2ccccc2[N+](=O)[O-])CC1,85*,-1,0,0,1
CC(Oc1ccccc1)C(=O)NC1=NCCS1 (stereo not given),-3,.,6,1,-3
COc1ccccc1OC1=NS(=O)(=O)c2ccccc21,85*,-21,7,2,-1
CC1CCN(CCCCOc2ccc([N+](=O)[O-])cc2)CC1,51,-11,0,0,-4
CCOC(=O)c1[nH]c2ccccc2c1NC(=S)Nc1cccc(C)c1,-1,.,19,9.3*,-8
O=C(/C=C/c1ccco1)Nc1cccc(C(=O)Nc2ccccc2C(=O)O)c1,24,-4,15,11*,-33
COc1ccc(CN2CCN(C(=O)c3ccco3)CC2)cc1OCc1ccccc1,84*,.,1,-2,7
CCOc1ccc(OCCOCCNCCOC)cc1,19,-3,3,0,24
CC(=O)OC1CCC(OC(C)=O)c2c1n([O-])c(C)c(C)[n+]2=O (stereo not given),-1,-40,3,11*,34
COc1ccc(/C=C/C(=O)O)cc1S(=O)(=O)N1CCC(C)CC1,-1,-11,16,-1,-8
CSc1nnc(-c2cc3c(-c4ccccc4)nn(C)c3s2)n1C,89*,-20,1,0,-11
